Reference: ChEMBL document CHEMBL1124114, “Peripherally acting enkephalin analogues. 1. Polar pentapeptides” (J Med Chem, 1988)
Numbered stars: 1 amine (or outer) side, 2 acyl side, 3 side chain; on linkers, the order of the positions; unused ones are H or OH. Square brackets hold non-standard residues; d marks the D form. Peptide text beside a SMILES is read from it. * marks the point of attachment. Phe(4-NO2) = N[C@@H](Cc1ccc([N+](=O)[O-])cc1)C(=O)O; Tyr(Nα-amidino) = N=C(N)N[C@@H](Cc1ccc(O)cc1)C(=O)*; X1 = O=C([C@@H](CSS(=O)(=O)O)N[*:1])[*:2]; X3 = O=C([C@@H](CCS(=O)(=O)O)N[*:1])[*:2]; X2 = C[S+](C)CC[C@@H](N[*:1])C(=O)[*:2]

How the values were obtained:
Format in all cases: functional
[1] = species on record: Cavia porcellus; assay: In vitro opioid activity of compound in the GPI (guinea pig ileum) by determination of inhibition of electrically induced contractions
Method in brief: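 Terminal ileum segments from 300-350 g guinea pigs in 20-mL bath, 1-g tension, Krebs' bicarbonate gassed 95% O2/5% CO2. Coaxial stimulation 0.1 Hz, 0.5 ms, supramaximal voltage; isotonic recording of contractions. Dose-response curves with 15-min washout between doses; opioid nature checked by reversal with naloxone (1 μg mL⁻¹).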

[2] = system: Mus musculus; assay: In vivo inhibition of Acetic acid-induced writhing in mice (sc)
Method in brief: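 Male TFW Tuck mice, five to six per group; acetic acid (0.6%) ip, 25 mL kg⁻¹; writhes counted for 5 min from 15 min after irritant. Compounds sc, 10 mL kg⁻¹. ED50 = dose giving 50% fewer writhes than vehicle, by linear regression.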

[3] = system: Mus musculus; assay: In vivo inhibition of phenyl-1,4-benzoquinone(PBQ) -induced writhing in mice (sc)
Method in brief: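 Female CD1 Charles River mice, groups of five to six; PBQ 2.5 mg kg⁻¹ ip (10 mL kg⁻¹). Drug or vehicle sc 30 min before PBQ; writhes (abdominal contractions/hind-limb extensions) counted 2.5 min starting 10 min post-PBQ. ED50 = dose halving writhes vs vehicle, from linear regression.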

[4] = Dose ratio in the presence / absence of N-methyl-nalorphine (11.5 mg/kg) in acetic acid (AA) writhing
Method in brief: (§1)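 Male TFW Tuck mice, groups of five to six; acetic acid (0.6%) ip at 25 mL kg⁻¹; writhes counted 5 min starting 15 min post-irritant. N-methylnalorphine 11.5 mg kg⁻¹ ip 20 min before sc agonist (both 10 mL kg⁻¹). ED50 by linear regression (50% writhe reduction vs vehicle); dose ratio = shift of parallel regression lines with/without antagonist.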

[5] = species on record: Mus musculus; assay: Effective dose was measured in hot plate test.
Method in brief: (§2)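 Male CFLP mice (Hacking and Churchill), groups of five to six, placed on copper plate at 55 °C; endpoint paw licking/shaking or jumping, 30-s cut-off. Drugs sc, 10 mL kg⁻¹. ED50 = dose doubling response latency vs vehicle, by parallel-line probit analysis.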

[6] = system: Mus musculus; assay: Effective dose was measured in hot plate test; no effect 25 mg/kg; method in brief: as §2
[7] = Dose ratio in the presence/absence of N-methyl-nalorphine (11.5 mg/kg) in acetic acid (AA) writhing; method in brief: as §1

| SMILES | IC50 for inhibition of electrically induced contractions [1] [nM] | ED50 [2] [mg/kg] | ED50 [3] [mg/kg] | Ratio [4] | ED50 [5] [mg/kg] | ED50 at 25 mg/kg [6] [mg/kg] | Ratio [7] |
| --- | --- | --- | --- | --- | --- | --- | --- |
| CSCC[C@H](NC(=O)[C@@H](N)Cc1ccc(O)cc1)C(=O)NCC(=O)N[C@@H](Cc1ccc([N+](=O)[O-])cc1)C(=O)N1CCC[C@H]1C(N)=O (H-YMG[Phe(4-NO2)]P-NH2) | 1.8 | 0.1 | 0.4 | 1.2 | 1.6 | – | – |
| Cl.NC(=O)[C@@H]1CCCN1C(=O)[C@H](Cc1ccc([N+](=O)[O-])cc1)NC(=O)CNC(=O)[C@@H](CS(=O)(=O)O)NC(=O)[C@@H](N)Cc1ccc(O)cc1 | 89.4 | 5.9 | – | – | 19 | – | – |
| NC(=O)[C@@H]1CCCN1C(=O)[C@H](Cc1ccc([N+](=O)[O-])cc1)NC(=O)CNC(=O)[C@@H](CCC(=O)O)NC(=O)[C@@H](N)Cc1ccc(O)cc1 | 9 | 1.4 | 3 | 5.5 | 7.6 | – | – |
| N=C(N)NCCC[C@@H](NC(=O)[C@H](Cc1ccc(O)cc1)NC(=N)N)C(=O)NCC(=O)N[C@@H](Cc1ccc([N+](=O)[O-])cc1)C(=O)N1CCC[C@H]1C(N)=O ({Tyr(Nα-amidino)}-[dR]G[Phe(4-NO2)]P-NH2) | 420 | 0.8 | 1.3 | 4.6 | – | 25 | – |
| C[S+](C)CC[C@@H](NC(=O)[C@@H](N)Cc1ccc(O)cc1)C(=O)NCC(=O)N[C@@H](Cc1ccc([N+](=O)[O-])cc1)C(=O)N1CCC[C@H]1C(N)=O.Cl.Cl (H-Y[X2]G[Phe(4-NO2)]P-NH2) | 61.2 | 8.1 | 3.1 | – | – | – | 3.3 |
| N=C(N)N[C@@H](Cc1ccc(O)cc1)C(=O)N[C@H](CCC(=O)O)C(=O)NCC(=O)N[C@@H](Cc1ccc([N+](=O)[O-])cc1)C(=O)N1CCC[C@H]1C(N)=O | 414 | 0.5 | 0.3 | 1.2 | 5.3 | – | – |
| C[S+](C)CC[C@@H](NC(=O)[C@H](Cc1ccc(O)cc1)N=C(N)N)C(=O)NCC(=O)N[C@@H](Cc1ccc([N+](=O)[O-])cc1)C(=O)N1CCC[C@H]1C(N)=O.Cl.Cl | 525 | 0.5 | 1.1 | 4.2 | 10.9 | – | – |
| Cl.NC(=O)[C@@H]1CCCN1C(=O)[C@H](Cc1ccc([N+](=O)[O-])cc1)NC(=O)CNC(=O)[C@@H](CCS(=O)(=O)O)NC(=O)[C@@H](N)Cc1ccc(O)cc1 (H-Y[X3]G[Phe(4-NO2)]P-NH2) | 807 | 3.5 | 3.1 | 4.2 | 18.6 | – | – |
| NC(=O)[C@@H]1CCCN1C(=O)[C@H](Cc1ccc([N+](=O)[O-])cc1)NC(=O)CNC(=O)[C@@H](CSCCS(=O)(=O)[O-])NC(=O)[C@@H](N)Cc1ccc(O)cc1.[Na+] | 3.6 | 0.1 | – | 4 | – | – | – |
| CN1CC[C@]23c4c5ccc(O)c4O[C@H]2[C@@H](O)C=C[C@H]3[C@H]1C5 [MORPHINE] | – | 0.5 | – | – | – | – | – |
| NC(=O)[C@@H]1CCCN1C(=O)[C@H](Cc1ccc([N+](=O)[O-])cc1)NC(=O)CNC(=O)[C@@H](CSS(=O)(=O)O)NC(=O)[C@@H](N)Cc1ccc(O)cc1 (H-Y[X1]G[Phe(4-NO2)]P-NH2) | 7.5 | 0.5 | 0.4 | 3.9 | 9.7 | – | – |
| NC(=O)[C@@H]1CCCN1C(=O)[C@H](Cc1ccc([N+](=O)[O-])cc1)NC(=O)CNC(=O)[C@@H](CCCN=C(N)N)NC(=O)[C@@H](N)Cc1ccc(O)cc1 | 132 | 5.7 | 4.9 | 5.5 | 35 | – | – |
